≈ marks a conversion by molar mass, not a printed value.
Columns and labels:
Type in all cases: functional
Prevotella bivia = test: Antimicrobial activity against Prevotella bivia under anaerobic conditions after 44 hrs by CLSI-M11-47 protocol based agar dilution method
Procedure, shortened: (§1)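 Clinical isolates were stored at −70°C in 20% skim milk and identified phenotypically or by partial 16S rRNA sequencing. Each strain was subcultured twice from frozen stock. Cell paste from 48-h cultures was suspended in brucella broth to a 0.5 McFarland standard. About 10^5 CFU per spot were applied by Steers replicator to agar dilution plates prepared on the day of testing. Plates were incubated 44 h at 37°C in an anaerobic chamber. MIC was taken as the lowest concentration giving complete inhibition or marked reduction of growth versus the drug-free control.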

Prevotella tannerae = test: Antimicrobial activity against Prevotella tannerae under anaerobic conditions after 44 hrs by CLSI-M11-47 protocol based agar dilution method; details: Alloprevotella tannerae; procedure, shortened: as §1
[1] = test system: Porphyromonas asaccharolytica; test: Antimicrobial activity against Porphyromonas asaccharolyticus under anaerobic conditions after 44 hrs by CLSI-M11-47 protocol based agar dilution method; procedure, shortened: as §1
Fusobacterium nucleatum = test: Antimicrobial activity against Fusobacterium nucleatum under anaerobic conditions after 44 hrs by CLSI-M11-47 protocol based agar dilution method; procedure, shortened: as §1
[2] = test system: Prevotella melaninogenica; test: Antimicrobial activity against Prevotella melaninogenica under anaerobic conditions after 44 hrs by CLSI-M11-47 protocol based agar dilution method; procedure, shortened: as §1
[3] = test system: Enterocloster clostridioformis; test: Antimicrobial activity against Clostridium clostridioforme under anaerobic conditions after 44 hrs by CLSI-M11-47 protocol based agar dilution method
Procedure, shortened: (§2)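 Reference agar dilution per CLSI M11-A7 with plates made on test day. Clinical isolates were stored at −70°C in 20% skim milk, subcultured twice, and 48-h cell paste was suspended in brucella broth to 0.5 McFarland. About 10^5 CFU/spot was applied with a Steers replicator. Plates were incubated 44 h at 37°C anaerobically. MIC was the lowest concentration giving complete inhibition or marked growth reduction versus the drug-free control.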

Hoylesella loescheii = test: Antimicrobial activity against Prevotella loescheii under anaerobic conditions after 44 hrs by CLSI-M11-47 protocol based agar dilution method; procedure, shortened: as §1
Porphyromonas somerae = test: Antimicrobial activity against Porphyromonas somerae under anaerobic conditions after 44 hrs by CLSI-M11-47 protocol based agar dilution method; procedure, shortened: as §1
Prevotella disiens = test: Antimicrobial activity against Prevotella disiens under anaerobic conditions after 44 hrs by CLSI-M11-47 protocol based agar dilution method; procedure, shortened: as §1
Prevotella bergensis = test: Antimicrobial activity against Prevotella bergensis under anaerobic conditions after 44 hrs by CLSI-M11-47 protocol based agar dilution method; details: Hallella bergensis; procedure, shortened: as §1
Phocaeicola vulgatus = test: Antimicrobial activity against Bacteroides vulgatus under anaerobic conditions after 44 hrs by CLSI-M11-47 protocol based agar dilution method; procedure, shortened: as §2
Gemella sanguinis = test: Antimicrobial activity against Gemella sanguinis under anaerobic conditions after 44 hrs by CLSI-M11-47 protocol based agar dilution method; procedure, shortened: as §1
Atopobium parvulum = test: Antimicrobial activity against Atopobium parvulum under anaerobic conditions after 44 hrs by CLSI-M11-47 protocol based agar dilution method; details: Lancefieldella parvula; procedure, shortened: as §2
Finegoldia magna = test: Antimicrobial activity against Finegoldia magna under anaerobic conditions after 44 hrs by CLSI-M11-47 protocol based agar dilution method; procedure, shortened: as §2
Peptoniphilus harei = test: Antimicrobial activity against Peptoniphilus harei under anaerobic conditions after 44 hrs by CLSI-M11-47 protocol based agar dilution method; procedure, shortened: as §1
Clostridium tertium = test: Antimicrobial activity against Clostridium tertium under anaerobic conditions after 44 hrs by CLSI-M11-47 protocol based agar dilution method; procedure, shortened: as §2
Solobacterium moorei = test: Antimicrobial activity against Solobacterium moorei under anaerobic conditions after 44 hrs by CLSI-M11-47 protocol based agar dilution method; procedure, shortened: as §1
Clostridium aldenense = test: Antimicrobial activity against Clostridium aldenense under anaerobic conditions after 44 hrs by CLSI-M11-47 protocol based agar dilution method; details: Enterocloster aldenensis; procedure, shortened: as §2
Anaerococcus vaginalis = test: Antimicrobial activity against Anaerococcus vaginalis under anaerobic conditions after 44 hrs by CLSI-M11-47 protocol based agar dilution method; procedure, shortened: as §2
Clostridium baratii = test: Antimicrobial activity against Clostridium baratii under anaerobic conditions after 44 hrs by CLSI-M11-47 protocol based agar dilution method
Prevotella corporis = test: Antimicrobial activity against Prevotella corporis under anaerobic conditions after 44 hrs by CLSI-M11-47 protocol based agar dilution method; procedure, shortened: as §1
Clostridium perfringens = test: Antimicrobial activity against Clostridium perfringens under anaerobic conditions after 44 hrs by CLSI-M11-47 protocol based agar dilution method
Eubacterium contortum = test: Antimicrobial activity against Eubacterium contortum under anaerobic conditions after 44 hrs by CLSI-M11-47 protocol based agar dilution method; details: Faecalicatena contorta; procedure, shortened: as §2
Eubacterium limosum = test: Antimicrobial activity against Eubacterium limosum under anaerobic conditions after 44 hrs by CLSI-M11-47 protocol based agar dilution method; procedure, shortened: as §2
Clostridium hathewayi = test: Antimicrobial activity against Clostridium hathewayi under anaerobic conditions after 44 hrs by CLSI-M11-47 protocol based agar dilution method; details: Hungatella hathewayi; procedure, shortened: as §2
Prevotella denticola = test: Antimicrobial activity against Prevotella denticola under anaerobic conditions after 44 hrs by CLSI-M11-47 protocol based agar dilution method; procedure, shortened: as §1
Parabacteroides merdae = test: Antimicrobial activity against Bacteroides merdae under anaerobic conditions after 44 hrs by CLSI-M11-47 protocol based agar dilution method; procedure, shortened: as §2
Clostridium citroniae = test: Antimicrobial activity against Clostridium citroniae under anaerobic conditions after 44 hrs by CLSI-M11-47 protocol based agar dilution method; details: Enterocloster citroniae; procedure, shortened: as §2
Clostridium glycolicum = test: Antimicrobial activity against Clostridium glycolicum under anaerobic conditions after 44 hrs by CLSI-M11-47 protocol based agar dilution method; details: Terrisporobacter glycolicus; procedure, shortened: as §2
[Clostridium] innocuum = Antimicrobial activity against Clostridium […] under anaerobic conditions after 44 hrs by CLSI-M11-47 protocol based agar dilution method; procedure, shortened: as §2
[4] = test system: Fusobacterium necrophorum; test: Antimicrobial activity against Fusobacterium necrophorum under anaerobic conditions after 44 hrs by CLSI-M11-47 protocol based agar dilution method; procedure, shortened: as §2
Clostridium cadaveris = test: Antimicrobial activity against Clostridium cadaveris under anaerobic conditions after 44 hrs by CLSI-M11-47 protocol based agar dilution method; procedure, shortened: as §2

Work on Cc1ncc([N+](=O)[O-])n1CCO [METRONIDAZOLE] yielded an MIC50 (Prevotella bivia) of 1 µg/mL (≈ 5.84 µM), an MIC90 (Prevotella bivia) of 2 µg/mL (≈ 11.7 µM) and an MIC50 (Prevotella tannerae) of 0.5 µg/mL (≈ 2.92 µM). For the same molecule, the MIC90 (Prevotella tannerae) was 2 µg/mL (≈ 11.7 µM), the MIC50 [1] was 0.06 µg/mL (≈ 0.351 µM) and the MIC90 [1] was 0.125 µg/mL (≈ 0.73 µM). For the same molecule, the MIC50 (Fusobacterium nucleatum) was no more than 0.03 µg/mL, the MIC90 (Fusobacterium nucleatum) was 0.25 µg/mL (≈ 1.46 µM) and the MIC50 [2] was 0.5 µg/mL (≈ 2.92 µM). It also gave an MIC90 [2] of 1 µg/mL (≈ 5.84 µM), an MIC50 [3] of 0.06 µg/mL (≈ 0.351 µM) and an MIC90 [3] of 0.25 µg/mL (≈ 1.46 µM). The MIC50 (Hoylesella loescheii) was 0.5 µg/mL (≈ 2.92 µM), the MIC90 (Hoylesella loescheii) was 2 µg/mL (≈ 11.7 µM) and the MIC50 (Porphyromonas somerae) was 0.5 µg/mL (≈ 2.92 µM). It also gave an MIC90 (Porphyromonas somerae) of 0.5 µg/mL (≈ 2.92 µM), an MIC50 (Prevotella disiens) of 0.5 µg/mL (≈ 2.92 µM) and an MIC90 (Prevotella disiens) of 2 µg/mL (≈ 11.7 µM). It also gave an MIC50 (Prevotella bergensis) of 0.5 µg/mL (≈ 2.92 µM), an MIC90 (Prevotella bergensis) of 2 µg/mL (≈ 11.7 µM) and an MIC50 (Phocaeicola vulgatus) of 1 µg/mL (≈ 5.84 µM). For the same molecule, the MIC90 (Phocaeicola vulgatus) was 2 µg/mL (≈ 11.7 µM), the MIC50 (Gemella sanguinis) was 1 µg/mL (≈ 5.84 µM) and the MIC90 (Gemella sanguinis) was 4 µg/mL (≈ 23.4 µM). For the same molecule, the MIC50 (Atopobium parvulum) was 0.5 µg/mL (≈ 2.92 µM), the MIC90 (Atopobium parvulum) was 1 µg/mL (≈ 5.84 µM) and the MIC50 (Finegoldia magna) was 0.5 µg/mL (≈ 2.92 µM). The MIC90 (Finegoldia magna) was 1 µg/mL (≈ 5.84 µM), the MIC50 (Peptoniphilus harei) was 1 µg/mL (≈ 5.84 µM) and the MIC90 (Peptoniphilus harei) was 4 µg/mL (≈ 23.4 µM). The MIC50 (Clostridium tertium) was 0.5 µg/mL (≈ 2.92 µM), the MIC90 (Clostridium tertium) was 4 µg/mL (≈ 23.4 µM) and the MIC50 (Solobacterium moorei) was 0.5 µg/mL (≈ 2.92 µM). It also gave an MIC90 (Solobacterium moorei) of 1 µg/mL (≈ 5.84 µM), an MIC50 (Clostridium aldenense) of 0.06 µg/mL (≈ 0.351 µM) and an MIC90 (Clostridium aldenense) of 0.25 µg/mL (≈ 1.46 µM). It also gave an MIC50 (Anaerococcus vaginalis) of 1 µg/mL (≈ 5.84 µM), an MIC90 (Anaerococcus vaginalis) of 4 µg/mL (≈ 23.4 µM) and an MIC50 (Clostridium baratii) of 0.5 µg/mL (≈ 2.92 µM). The MIC90 (Clostridium baratii) was 4 µg/mL (≈ 23.4 µM), the MIC50 (Prevotella corporis) was 0.5 µg/mL (≈ 2.92 µM) and the MIC90 (Prevotella corporis) was 2 µg/mL (≈ 11.7 µM). The MIC50 (Clostridium perfringens) was 2 µg/mL (≈ 11.7 µM), the MIC90 (Clostridium perfringens) was 4 µg/mL (≈ 23.4 µM) and the MIC50 (Eubacterium contortum) was 0.5 µg/mL (≈ 2.92 µM). For the same molecule, the MIC90 (Eubacterium contortum) was 1 µg/mL (≈ 5.84 µM), the MIC50 (Eubacterium limosum) was 0.5 µg/mL (≈ 2.92 µM) and the MIC90 (Eubacterium limosum) was 1 µg/mL (≈ 5.84 µM). For the same molecule, the MIC50 (Clostridium hathewayi) was 0.06 µg/mL (≈ 0.351 µM), the MIC90 (Clostridium hathewayi) was 0.25 µg/mL (≈ 1.46 µM) and the MIC50 (Prevotella denticola) was 0.5 µg/mL (≈ 2.92 µM). For the same molecule, the MIC90 (Prevotella denticola) was 2 µg/mL (≈ 11.7 µM), the MIC50 (Parabacteroides merdae) was 1 µg/mL (≈ 5.84 µM) and the MIC90 (Parabacteroides merdae) was 2 µg/mL (≈ 11.7 µM). It also gave an MIC50 (Clostridium citroniae) of 0.06 µg/mL (≈ 0.351 µM), an MIC90 (Clostridium citroniae) of 0.25 µg/mL (≈ 1.46 µM) and an MIC50 (Clostridium glycolicum) of 0.5 µg/mL (≈ 2.92 µM). For the same molecule, the MIC90 (Clostridium glycolicum) was 4 µg/mL (≈ 23.4 µM), the MIC50 ([Clostridium] innocuum) was 1 µg/mL (≈ 5.84 µM) and the MIC90 ([Clostridium] innocuum) was 4 µg/mL (≈ 23.4 µM). For the same molecule, the MIC50 [4] was 0.125 µg/mL (≈ 0.73 µM), the MIC90 [4] was 0.25 µg/mL (≈ 1.46 µM) and the MIC50 (Clostridium cadaveris) was 0.5 µg/mL (≈ 2.92 µM). For the same molecule, the MIC90 (Clostridium cadaveris) was 4 µg/mL (≈ 23.4 µM).

Reference: ChEMBL document CHEMBL1255409, “In vitro activity of ceftaroline against 623 diverse strains of anaerobic bacteria” (2010)
